What was measured:
[1] = Inhibition of sheep brain tubulin microtubule assembly by turbidimetry assay; parameters: species or system Ovis aries
Method in brief: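 Sheep brain tubulin purified by two assembly–disassembly cycles, about 2–3 mg/mL in 0.1 M MES, 0.5 mM MgCl2, 1 mM EGTA, 1 mM GTP, pH 6.6. Compounds in DMSO; incubation 10 min at 37 °C, then 5 min at 0 °C. Assembly followed continuously by turbidity at 350 nm at 37 °C.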

HCT-116 = experiment: Cytotoxicity against human HCT116 cells after 72 hrs; format: functional, cell-based; conditions: HCT-116, 72 h
Method in brief: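 Cells seeded at 5 × 10³ per well in growth medium, cultured 24 h, then given compound in DMSO (under 0.1% final). After 72 h incubation, resazurin added for 2 h and fluorescence read (excitation 560 nm). IC50 taken as concentration reducing cell growth by 50% after 72 h treatment.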

SMILES	IC50 ([1]; read-out: IC50)	IC50 [1]	IC50 (HCT-116)
COc1ccc(/C(=C\c2cc(OC)c(OC)c(OC)c2)c2cc(OC)c(OC)c(OC)c2)c(Br)c1	–	Not Active	> 10 µM
COc1ccc(/C(=C/c2ccc(OC)c(O[Si](C)(C)C(C)(C)C)c2)c2cc(OC)c(OC)c(OC)c2Br)cc1	–	Not Active	> 10 µM
COc1ccc(/C=C\c2cc(OC)c(OC)c(OC)c2)cc1O [COMBRETASTATIN A4]	–	–	0.002 µM
C=C(c1ccc(OC)c(O)c1)c1cc(OC)c(OC)c(OC)c1	2.1 µM	–	0.002 µM
COc1ccc(/C=C(/c2ccc(OC)cc2)c2cc(OC)c(OC)c(OC)c2Br)cc1	–	Not Active	> 10 µM
COCOc1cc(/C=C(/c2ccc(OC)c(OCOC)c2)c2cc(OC)c(OC)c(OC)c2Br)ccc1OC	8 µM	–	> 10 µM

More lines, main results first:

IC50 ([1]; read-out: IC50)	IC50 [1]	SMILES	IC50 (HCT-116)
8.5 µM	–	COc1ccc(/C=C(/c2ccc(OC)c(O)c2)c2cc(OC)c(OC)c(OC)c2)cc1O	5 µM
8 µM	–	COc1ccc(/C=C(/c2ccc(OC)cc2)c2cc(OC)c(OC)c(OC)c2)cc1	> 10 µM
8.1 µM	–	COc1ccc(/C=C(\c2ccc(OC)cc2)c2cc(OC)c(OC)c(OC)c2)cc1	> 10 µM
–	Not Active	COc1ccc(/C=C(/c2ccc(OC)c(F)c2)c2cc(OC)c(OC)c(OC)c2)cc1O	8 µM
–	Not Active	COc1ccc(/C(=C\c2cc(OC)c(OC)c(OC)c2)c2cc(OC)c(OC)c(OC)c2)cc1	> 10 µM
–	Not Active	COc1ccc(/C=C(/c2ccc(C)cc2)c2cc(OC)c(OC)c(OC)c2)cc1O	3 µM
–	Not Active	COc1ccc(/C=C(\c2cc(OC)c(OC)c(OC)c2)c2ccc3ccccc3c2)cc1O	8 µM
7.8 µM	–	COc1ccc(/C(=C/c2ccc(OC)c(O)c2)c2cc(OC)c(OC)c(OC)c2)cc1	> 10 µM
